Drawing on ChEMBL document CHEMBL1137430, “Incorporation of an intramolecular hydrogen-bonding motif in the side chain of 4-aminoquinolines enhances activity against drug-resistant P. falciparum” (J Med Chem, 2006), this text covers IC50 for 20 molecules.

In assay [1] the test system is Plasmodium falciparum. As to the kind of experiment: Antimalarial activity against chloroquine-sensitive Plasmodium falciparum 3D7. The assay is classed as functional, organism-based. The procedure, abridged:
(§1)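 P. falciparum blood-stage cultures at 37 °C under 5% CO2, 5% O2. Samples taken 72 h after drug addition, fixed in 2% paraformaldehyde about 1 h, then stained with 50 nM YOYO-1 in PBS for 24 h in the dark at 4 °C. Percent parasitized RBCs read by flow cytometry against no-drug cultures. Doses 0.1–200 nM in triplicate. IC50 from a variable-slope sigmoidal fit.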

The subject of assay [2] is Plasmodium falciparum. As to the kind of experiment: Antimalarial activity against multidrug-resistant Plasmodium falciparum W2. The assay is classed as functional, organism-based. The procedure, abridged: as §1

In assay [1], `CCCN(CCCNc1ccnc2cc(Cl)ccc12)Cc1cc(F)ccc1OC` displayed an IC50 of 5.2 nM.

For the molecule `CCCN(CCCCNc1ccnc2cc(Cl)ccc12)Cc1cccc2c1OCO2`, the 50% inhibitory concentration (IC50) in assay [1] amounted to 4.2 nM; in assay [2], 23 nM.

With `CCCN(CCCCNc1ccnc2cc(Cl)ccc12)Cc1ccco1`, the half-inhibitory concentration (IC50) in assay [1] amounted to 3.1 nM; in assay [2] it was 4 nM.

As for `CCCN(CCCCNc1ccnc2cc(Cl)ccc12)Cc1ccc(C)o1`, the 50% inhibitory concentration (IC50) in assay [1] came out at 7.4 nM; in assay [2] it was 30.2 nM.

On to `CCCN(CCCCNc1ccnc2cc(Cl)ccc12)Cc1cccc(F)c1O`, for which the IC50 in assay [1] is 1.4 nM; in assay [2], 4.6 nM.

Regarding `CCCN(CCCCNc1ccnc2cc(Cl)ccc12)Cc1cc(OC)ccc1O`, the IC50 was 6.8 nM in assay [1] and 27.5 nM in assay [2].

With `CCCN(CCCCNc1ccnc2cc(Cl)ccc12)Cc1cc(OC(F)(F)F)ccc1O`, the concentration for half-maximal inhibition (IC50) in assay [1] came to 2.4 nM; in assay [2] it was 5.9 nM.

Take `CCCN(CCCCNc1ccnc2cc(Cl)ccc12)Cc1cc(F)ccc1OC`: the IC50 turned out to be 1.9 nM in assay [1] and 4.9 nM in assay [2].

Take `CCCN(CCCCNc1ccnc2cc(Cl)ccc12)Cc1cccs1`: the half-maximal inhibitory concentration (IC50) was 7.2 nM in assay [1] and 22 nM in assay [2].

Consider `CCCN(CCCNc1ccnc2cc(Cl)ccc12)Cc1cccs1`, for which the results for the IC50 in assay [1] and in assay [2] were 32.1 nM and 140 nM, respectively.

In the case of `CCCN(CCCCNc1ccnc2cc(Cl)ccc12)Cc1cccc(OC)c1O`, the IC50 in assay [1] stood at 1 nM; in assay [2], 4.3 nM.

As to `CCCN(CCCCNc1ccnc2cc(Cl)ccc12)Cc1ccc(Cl)o1`, the IC50 was found to be 4.3 nM in assay [1] and 6 nM in assay [2].

`CCCN(CCCNc1ccnc2cc(Cl)ccc12)Cc1ccccc1O`: the concentration for half-maximal inhibition (IC50) in assay [1] was determined as 0.65 nM; in assay [2] it was 1.8 nM.

For `CCCN(CCCCNc1ccnc2cc(Cl)ccc12)Cc1cc(O)ccc1O`, the half-maximal inhibitory concentration (IC50) was found to be 2.2 nM in assay [1] and 8.9 nM in assay [2].

With `CCCN(CCCNc1ccnc2cc(Cl)ccc12)Cc1ccco1`, the 50% inhibitory concentration (IC50) came to 12.2 nM in assay [1] and 33 nM in assay [2].

Turning to `CCCN(CCCCNc1ccnc2cc(Cl)ccc12)Cc1ccccc1O`, the values for the IC50 in assay [1] and in assay [2] were 7 nM and 20 nM, respectively.

In the case of `CCCN(CCCCNc1ccnc2cc(Cl)ccc12)Cc1c(F)cccc1OC`, the values for the half-inhibitory concentration (IC50) in assay [1] and in assay [2] were 10 nM and 11.2 nM, respectively.

As to `CCCN(CCCNc1ccnc2cc(Cl)ccc12)Cc1cc(O)ccc1O`, the half-maximal inhibitory concentration (IC50) in assay [1] stood at 2.9 nM; in assay [2], 22.5 nM.

In the case of `CCCN(CCCNc1ccnc2cc(C)ccc12)Cc1cc([N+](=O)[O-])ccc1O`, the IC50 in assay [1] came out at 38.8 nM; in assay [2], 126 nM.

Consider `CCCN(CCCNc1ccnc2cc(Cl)ccc12)Cc1cccc(F)c1O`, for which the results for the IC50 in assay [1] and in assay [2] were 0.98 nM and 2.6 nM, respectively.

Broadly, the IC50 is the concentration that inhibits the measured activity by half. Read a low IC50 as inhibition by little substance.
